# Test results as given in ChEMBL document CHEMBL4819015, “Design, synthesis, and biological evaluation of hederagenin derivatives with improved aqueous solubility and tumor resistance reversal activity” (Eur J Med Chem, 2021).
# Experiments:
# [1] = Aqueous solubility of compound in deionized water at 37 degC measured by UV-vis spectrophotometry
# [2] = molecular target: T1, ATP-dependent translocase ABCB1 (Homo sapiens, UniProt P08183); test: Reversal of P-glycoprotein mediated multidrug resistance in human KBV cells assessed as potentiation of paclitaxel-induced cytotoxicity by measuring cell survival rate at 10 uM measured after 72 hrs by MTT assay; format: cell-based
# Method in brief: (§1)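 KBV or MCF-7T cells were grown in DMEM with 10% heat-inactivated FCS, penicillin/streptomycin, 37 °C and 5% CO2, with periodic 10 nM paclitaxel to keep resistance; cells were used in exponential phase. Cells were exposed to test articles for 72 h, given MTT for about 2 h, the medium was removed and DMSO added. A570 gave the survival rate.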
# [3] = molecular target: T1, ATP-dependent translocase ABCB1; test: Reversal of P-glycoprotein mediated multidrug resistance in human KBV cells assessed as paclitaxel-mediated apoptosis by measuring accumulation of cells in Sub-G1 phase in at 5 uM measured by flowcytometry method (Rvb (paclitaxel)= 2.1%); format: cell-based
# [4] = molecular target: T1, ATP-dependent translocase ABCB1; test: Reversal of P-glycoprotein mediated multidrug resistance in human KBV cells assessed as paclitaxel-mediated apoptosis by measuring accumulation of cells in Sub-G1 phase in at 10 uM measured by flowcytometry method (Rvb (paclitaxel)= 2.1%); format: cell-based
# [5] = Antiproliferative activity against human KBV cells in presence of 100 nM Paclitaxel; format: functional, cell-based
# Method in brief: as §1
# [6] = Antitumour activity against human KBV cells xenografted in nude mouse assessed as paclitaxel-mediated tumour growth inhibition at 10 mg/kg; format: functional; details: read-out: TGI
# [7] = Induction of apoptosis in human KBV cells assessed as accumulation of cells in Sub-G1 phase at 10 uM measured by flowcytometry method (reference value: 1.9%); format: functional
# [8] = Cytotoxicity against human KBV cells assessed as cell survival at 10 uM measured after 72 hrs by MTT assay; format: functional; details: read-out: Activity
# Method in brief: as §1
# [9] = molecular target: T1, ATP-dependent translocase ABCB1; test: Inhibition of P-glycoprotein mediated Flutax1 efflux in human KBV cells assessed as Flutax1 accumulation at 5 uM […] by flowcytometry; format: cell-based
# [10] = Stability of compound in presence of Porcine liver esterase assessed as residual activity at pH 7.4 measured after 12 hrs; format: ADME; details: pig, read-out: Stabilty
# Method in brief: (§2)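 Compound in PBS pH 7.4 with porcine liver esterase, shaken at 37 °C. Aliquots were taken at set times, diluted 10-fold and centrifuged at 14,000 rpm for 5 min. Supernatants were run on C18 HPLC with isocratic 95% methanol/water (0.1% TFA) at 1 mL/min, UV 306 nm. Percent remaining is relative to the 0 h sample.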
# [11] = Stability of compound in presence of Porcine liver esterase assessed as residual activity at pH 7.4 measured after 4 hrs; format: ADME; details: pig, read-out: Stabilty
# Method in brief: as §2
# [12] = molecular target: T1, ATP-dependent translocase ABCB1; test: Inhibition of P-glycoprotein mediated Rhodamine-123 efflux in human MCF-7T cells assessed as Rhodamine-123 accumulation measured after 2 hrs by flowcytometry; format: cell-based; details: dose 5-10 µM
# Method in brief: (§3)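 KBV or MCF-7T cells were pretreated with or without compound for 2 h, then loaded with rhodamine 123 for 30 min. Cells were harvested and washed three times in PBS. Flow cytometry of 10,000 cells gave mean fluorescence intensity; mean ± SD, n = 3.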
# [13] = molecular target: T1, ATP-dependent translocase ABCB1; test: Inhibition of P-glycoprotein mediated Rhodamine-123 efflux in human KBV cells assessed as Rhodamine-123 accumulation measured after 2 hrs by flowcytometry; format: cell-based; details: dose 5-10 µM
# Method in brief: as §3
# [14] = molecular target: T1, ATP-dependent translocase ABCB1; test: Inhibition of P-glycoprotein mediated Flutax1 efflux in human KBV cells assessed as Flutax1 accumulation at 10 uM measured after 2 hrs by flowcytometry; format: cell-based; details: mcf-t, in the assay text read “human MCF-7T cells” for “human KBV cells”
# [15] = Stability of compound in presence of Porcine liver esterase assessed as residual activity at pH 7.4 measured after 24 hrs; format: ADME; details: pig, read-out: Stabilty
# Method in brief: as §2
# [16] = Cytotoxicity against human KBV cells assessed as cell survival measured after 72 hrs by MTT assay; format: functional, cell-based
# Method in brief: as §1
# [17] = Cytotoxicity against human MCF-T cells assessed as cell survival measured after 72 hrs by MTT assay; format: functional, cell-based
# Method in brief: as §1
# T1 sequence (P08183 whole entry): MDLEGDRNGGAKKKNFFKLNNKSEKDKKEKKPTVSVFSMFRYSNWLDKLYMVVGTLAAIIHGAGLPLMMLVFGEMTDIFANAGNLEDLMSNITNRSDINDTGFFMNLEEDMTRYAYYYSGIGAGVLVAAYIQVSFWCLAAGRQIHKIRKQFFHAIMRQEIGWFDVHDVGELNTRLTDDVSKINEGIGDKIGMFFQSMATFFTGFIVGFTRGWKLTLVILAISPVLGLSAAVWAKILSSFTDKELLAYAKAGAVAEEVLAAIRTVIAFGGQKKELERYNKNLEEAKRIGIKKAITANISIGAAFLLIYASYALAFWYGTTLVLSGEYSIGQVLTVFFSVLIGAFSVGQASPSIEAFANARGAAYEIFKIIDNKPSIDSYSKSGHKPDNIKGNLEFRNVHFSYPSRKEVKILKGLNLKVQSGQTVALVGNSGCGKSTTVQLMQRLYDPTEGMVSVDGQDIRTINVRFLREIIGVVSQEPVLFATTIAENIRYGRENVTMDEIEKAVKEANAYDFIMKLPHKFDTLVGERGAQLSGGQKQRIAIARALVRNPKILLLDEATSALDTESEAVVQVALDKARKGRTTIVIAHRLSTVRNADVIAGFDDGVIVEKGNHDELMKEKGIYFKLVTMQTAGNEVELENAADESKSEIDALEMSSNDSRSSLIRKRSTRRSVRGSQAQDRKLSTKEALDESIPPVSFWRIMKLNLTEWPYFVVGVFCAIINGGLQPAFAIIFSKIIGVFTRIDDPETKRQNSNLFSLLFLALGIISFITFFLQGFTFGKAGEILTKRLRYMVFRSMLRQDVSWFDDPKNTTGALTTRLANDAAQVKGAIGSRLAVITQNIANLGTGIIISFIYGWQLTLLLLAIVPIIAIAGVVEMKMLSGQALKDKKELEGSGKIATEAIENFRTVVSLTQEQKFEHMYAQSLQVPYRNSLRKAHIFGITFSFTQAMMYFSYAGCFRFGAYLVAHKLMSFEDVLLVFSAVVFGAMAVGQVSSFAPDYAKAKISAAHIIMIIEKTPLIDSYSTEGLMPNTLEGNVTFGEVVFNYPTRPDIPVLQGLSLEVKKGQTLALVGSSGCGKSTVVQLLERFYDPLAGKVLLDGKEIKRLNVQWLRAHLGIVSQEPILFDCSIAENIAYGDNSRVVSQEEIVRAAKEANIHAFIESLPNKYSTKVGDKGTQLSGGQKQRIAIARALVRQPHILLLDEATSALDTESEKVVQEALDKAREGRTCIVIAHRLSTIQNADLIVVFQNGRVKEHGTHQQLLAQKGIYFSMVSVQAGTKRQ
SMILES,cell survival rate [2],viability at 10 µM [8],also measured
CC1(C)CC[C@]2(C(=O)OCc3ccccc3)CC[C@]3(C)C(=CC[C@@H]4[C@@]5(C)Cc6nccnc6[C@@](C)(CO)[C@@H]5CC[C@]43C)[C@@H]2C1,18.17%,–,"solubility ([1]; pH 7.4, read-out: solubility): 1.2 µg/mL; Activity [3]: 15.6%; Activity [4]: 25.4%; IC50 [5]: 2.39 nM; inhibition in vivo at 10 mg/kg [6]: 41.9%; Activity [7]: 2.3%"
CN(C)CCCOC(=O)[C@]12CCC(C)(C)C[C@H]1C1=CC[C@@H]3[C@@]4(C)Cc5nccnc5[C@@](C)(CO)[C@@H]4CC[C@@]3(C)[C@]1(C)CC2,12.65%,67.5%,–
CCN1CCN(C(=O)[C@]23CCC(C)(C)C[C@H]2C2=CC[C@@H]4[C@@]5(C)Cc6nccnc6[C@@](C)(CO)[C@@H]5CC[C@@]4(C)[C@]2(C)CC3)CC1,16.67%,120%,–
CC1(C)CC[C@]2(C(=O)OCC(=O)OCCOCCOCCOCCO)CC[C@]3(C)C(=CC[C@@H]4[C@@]5(C)Cc6nccnc6[C@@](C)(CO)[C@@H]5CC[C@]43C)[C@@H]2C1,25.88%,75.4%,–
CC1(C)CC[C@]2(C(=O)N3CCOCC3)CC[C@]3(C)C(=CC[C@@H]4[C@@]5(C)Cc6nccnc6[C@@](C)(CO)[C@@H]5CC[C@]43C)[C@@H]2C1,16.37%,110%,–
CC1(C)CC[C@]2(C(=O)OCC(=O)OCCOCCOCCOCCOCCOCCOCCOCCOCCO)CC[C@]3(C)C(=CC[C@@H]4[C@@]5(C)Cc6nccnc6[C@@](C)(CO)[C@@H]5CC[C@]43C)[C@@H]2C1,25.16%,76%,–
CC1(C)CC[C@]2(C(=O)OCc3ccccc3)CC[C@]3(C)C(=CC[C@@H]4[C@@]5(C)Cc6nccnc6[C@@](C)(COC(=O)CCC(=O)OCCOCCO)[C@@H]5CC[C@]43C)[C@@H]2C1,79.47%,72.7%,solubility ([1]; pH 7.4): Soluble
CC1(C)CC[C@]2(C(=O)O)CC[C@]3(C)C(=CC[C@@H]4[C@@]5(C)Cc6cn[nH]c6[C@@](C)(CO)[C@@H]5CC[C@]43C)[C@@H]2C1,99.31%,109%,–
CC1(C)CC[C@]2(C(=O)OCC(=O)OCCOCCO)CC[C@]3(C)C(=CC[C@@H]4[C@@]5(C)Cc6nccnc6[C@@](C)(CO)[C@@H]5CC[C@]43C)[C@@H]2C1,26.15%,81.7%,–
CC1(C)CC[C@]2(C(=O)OCc3ccccc3)CC[C@]3(C)C(=CC[C@@H]4[C@@]5(C)Cc6cn[nH]c6[C@@](C)(CO)[C@@H]5CC[C@]43C)[C@@H]2C1,21.95%,83.1%,–
CC1(C)CC[C@]2(C(=O)N3CCCCC3)CC[C@]3(C)C(=CC[C@@H]4[C@@]5(C)Cc6nccnc6[C@@](C)(CO)[C@@H]5CC[C@]43C)[C@@H]2C1,25.27%,59.4%,–
CN1CCN(C(=O)[C@]23CCC(C)(C)C[C@H]2C2=CC[C@@H]4[C@@]5(C)Cc6nccnc6[C@@](C)(CO)[C@@H]5CC[C@@]4(C)[C@]2(C)CC3)CC1,23.51%,124%,–
CC1(C)CC[C@]2(C(=O)OCc3ccccc3)CC[C@]3(C)C(C(=O)C[C@@H]4[C@@]5(C)Cc6nccnc6[C@@](C)(CO)[C@@H]5CC[C@]43C)[C@@H]2C1 (some centres undefined),20.77%,129%,–
CC1(C)CC[C@]2(C(=O)OCc3ccccc3)CC[C@]3(C)C(=CC[C@@H]4[C@@]5(C)Cc6nccnc6[C@@](C)(COC(=O)CCC(=O)OCCOCCOCCOCCOCCOCCOCCOCCOCCOCCOCCOCCOCCO)[C@@H]5CC[C@]43C)[C@@H]2C1.CO,15.93%,69.7%,"solubility ([1]; pH 7.4, read-out: solubility): 789 µg/mL"
CC1(C)CC[C@]2(C(=O)OCC(=O)OCCOCCOCCO)CC[C@]3(C)C(=CC[C@@H]4[C@@]5(C)Cc6nccnc6[C@@](C)(CO)[C@@H]5CC[C@]43C)[C@@H]2C1,28.76%,80.5%,–
Cc1nc2c(s1)C[C@@]1(C)[C@@H](CC[C@]3(C)[C@@H]1CC=C1[C@@H]4CC(C)(C)CC[C@]4(C(=O)O)CC[C@]13C)[C@]2(C)CO,61.78%,96%,–
CC1(C)CC[C@]2(C(=O)OCc3ccccc3)CC[C@]3(C)C(=CC[C@@H]4[C@@]5(C)Cc6nccnc6[C@@](C)(COC(=O)CCC(=O)OCCOCCOCCOCCO)[C@@H]5CC[C@]43C)[C@@H]2C1,11.97%,90.3%,"Activity [9]: Active; remaining at 12 h [10]: 81.8%; remaining at 4 h [11]: 98.3%; solubility ([1]; pH 7.4, read-out: solubility): 21.6 µg/mL; Activity [12]: Dose-Dependent Effect; Activity [13]: Dose-Dependent Effect; Activity [3]: 20.7%; Activity [14]: Active; Activity [4]: 48.9%; remaining at 24 h [15]: 78.9%; Activity [7]: 2.4%"
Cc1nc2c(s1)C[C@@]1(C)[C@@H](CC[C@]3(C)[C@@H]1CC=C1[C@@H]4CC(C)(C)CC[C@]4(C(=O)OCc4ccccc4)CC[C@]13C)[C@]2(C)CO,27.85%,98.6%,–
CC1(C)CC[C@]2(C(=O)OCC(=O)OCCOCCOCCOCCOCCOCCOCCOCCOCCOCCOCCOCCOCCO)CC[C@]3(C)C(=CC[C@@H]4[C@@]5(C)Cc6nccnc6[C@@](C)(CO)[C@@H]5CC[C@]43C)[C@@H]2C1,39.13%,73.3%,–
CC1(C)CC[C@]2(C(=O)OCc3ccccc3)CC[C@]3(C)C(=CC[C@@H]4[C@@]5(C)Cc6nccnc6[C@@](C)(COC(=O)CCC(=O)OCCOCCOCCOCCOCCOCCOCCOCCOCCO)[C@@H]5CC[C@]43C)[C@@H]2C1,15.38%,70.6%,"solubility ([1]; pH 7.4, read-out: solubility): 546 µg/mL"
CC1(C)CC[C@]2(C(=O)OCc3ccccc3)CC[C@]3(C)C(=CC[C@@H]4[C@@]5(C)Cc6nccnc6[C@@](C)(COC(=O)CCC(=O)OCCOCCOCCO)[C@@H]5CC[C@]43C)[C@@H]2C1,43.54%,82.5%,solubility ([1]; pH 7.4): Soluble
COc1ccc(CCN(C)CCCC(C#N)(c2ccc(OC)c(OC)c2)C(C)C)cc1OC (centres undefined),–,–,Activity [3]: 40.6%; Activity [7]: 2.4%
CC1(C)CC[C@]2(C(=O)O)CC[C@]3(C)C(=CC[C@@H]4[C@@]5(C)CC[C@H](O)[C@@](C)(CO)[C@@H]5CC[C@]43C)[C@@H]2C1 [HEDERAGENIN],107.17%,–,–
CC(=O)O[C@H]1C(=O)[C@@]2(C)[C@H]([C@H](OC(=O)c3ccccc3)[C@]3(O)C[C@H](OC(=O)[C@H](O)[C@@H](NC(=O)c4ccccc4)c4ccccc4)C(C)=C1C3(C)C)[C@]1(OC(C)=O)CO[C@@H]1C[C@@H]2O [PACLITAXEL],103.48%,–,IC50 [16]: 778 nM; Activity [7]: 2.1%
CC[C@]1(O)C[C@H]2CN(CCc3c([nH]c4ccccc34)[C@@](C(=O)OC)(c3cc4c(cc3OC)N(C=O)[C@H]3[C@@](O)(C(=O)OC)[C@H](OC(C)=O)[C@]5(CC)C=CCN6CC[C@]43[C@@H]65)C2)C1 [VINCRISTINE],–,–,IC50 [17]: 9.45 nM
